# Screens: PubChem, Broad Institute
# Most compounds without a hit are left out; they make up all but 4.3% or so of the library.
# CAL PDZ FP-1 = CAL PDZ (human) peptide binding inhibition; purified CAL PDZ, TMR-peptide fluorescence polarization, 1 h; inhibition, % at 24.9 µM; 300,000 compounds, 0.92% hits;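 active = mean inhibition of at least 30% with at least half of replicates also reaching 30%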
# ALR inh = inhibitors of human sulfhydryl oxidase ALR; P55789; purified ALR, DTT oxidation, H2O2 HRP-luminol luminescence; inhibition, % (concentration not given with the values); 290,000 compounds, 3.8% hits;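 active = mean replicate inhibition above about 79%, with every replicate also reaching it, limit read from the data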
# Target sequence (P55789 whole entry, looked up): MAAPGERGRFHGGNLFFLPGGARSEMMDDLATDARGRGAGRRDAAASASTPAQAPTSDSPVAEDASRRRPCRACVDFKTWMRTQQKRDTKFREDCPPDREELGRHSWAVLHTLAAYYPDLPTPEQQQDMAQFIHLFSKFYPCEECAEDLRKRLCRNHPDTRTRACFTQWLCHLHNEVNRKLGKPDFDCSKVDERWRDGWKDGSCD
# CAL PDZ FP-2 = human CAL PDZ-peptide interaction inhibition. Q9HD26. purified CAL PDZ, TMR-peptide fluorescence polarization, 1 h. inhibition, % at 20 µM. 330,000 compounds, 0.02% hits;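 active = highest replicate inhibition of at least 40%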
#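 Material – purified CerCALP PDZ construct · Detection – FP readout, S and P plane fluorescence · Measure – percent inhibition from loss of millipolarization · Controls – unlabelled peptide for full inhibition, DMSO wells as neutral · Probe or stimulus – TMR-labelled reporter peptide T*-PRC34 bound in PDZ groove · Times – 1 h at RT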
# Dyrk1A ADPGlo = inhibitors of rat Dyrk1A kinase; Q63470; ADP-Glo luminescence, NFATc1 peptide; inhibition, % at 12.5 µM; 310,000 compounds, 0.43% hits; AID 504441; in the data active = inhibition above about 50%
# Rtt109 Vps75 = blocks Candida albicans Rtt109/Vps75 acetyltransferase activity | AID 540336 | Q5AAJ8 | inhibition, % at 34.9 µM | 330,000 compounds, 0.16% hits | purified Rtt109/Vps75, ThioGlo CoA-SH fluorescence, 4 h;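 active = inhibition of at least 50% in every replicate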
# Target sequence (Q5AAJ8 whole entry, looked up): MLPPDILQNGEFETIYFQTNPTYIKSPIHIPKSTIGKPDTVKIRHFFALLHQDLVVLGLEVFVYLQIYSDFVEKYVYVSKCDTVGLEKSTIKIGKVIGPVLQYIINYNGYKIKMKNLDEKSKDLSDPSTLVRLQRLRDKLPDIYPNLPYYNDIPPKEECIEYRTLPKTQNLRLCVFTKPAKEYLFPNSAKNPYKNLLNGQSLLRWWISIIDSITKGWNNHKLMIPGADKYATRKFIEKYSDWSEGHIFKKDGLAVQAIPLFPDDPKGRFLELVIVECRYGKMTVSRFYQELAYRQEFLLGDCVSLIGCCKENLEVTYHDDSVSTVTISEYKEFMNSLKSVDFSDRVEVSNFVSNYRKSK
# Dyrk1A artifact = counter-screen for Dyrk1A inhibitors: ADP-Glo luciferase artifacts; shares compounds with Dyrk1A ADPGlo; ADP-Glo luciferase artifact assay, no Dyrk1A, luminescence; AC50, µM (doses to about 12 µM); 1,300 tested, under 10 active; AID 588348;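 active = fitted half-maximal dose AC50 no more than ten times the top valid tested dose, with luminescence dropping as dose rises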
# Hits are given with their value; - = inactive; . = no result shown.
SMILES,CAL PDZ FP-1,ALR inh,CAL PDZ FP-2,Dyrk1A ADPGlo,Rtt109 Vps75,Dyrk1A artifact
c1ccc2sc(NN=C3CCCCCC3)nc2c1,-,-,-,62,-,-
C/C(=N\Nc1ncc(Br)cn1)c1cccc([N+](=O)[O-])c1,-,-,-,-,-,.
Cc1ccc(C(=O)Nc2ccnc(-c3cccnc3)n2)cc1,-,-,-,60,-,-
COc1cccc(C=Nc2ccccc2C(=O)Nc2nccs2)c1OC,.,-,-,-,-,.
CC(=O)NC12CC3CC(C1)CC(C(=O)Nc1nc4ccc(F)cc4s1)(C3)C2,-,86,-,79,-,-
NNc1nc2c(Cl)ccc(Cl)c2s1,-,-,-,57,-,-
CCCCn1c(NCCO)nc2ccccc21,.,98,-,58,-,-
CC(C)Cn1c(-c2ccc(F)cc2)n[nH]c1=S,-,-,-,-,-,.
Cc1ccc(S(=O)(=O)/N=C2\C=C(Nc3cccc(C(=O)O)c3)C(=O)c3ccccc32)cc1,-,.,-,51,-,-
COc1ccc(/C=C/C(=O)c2ccc(C(=O)/C=C/c3ccc(OC)c(OC)c3)cc2)cc1OC,-,.,-,-,-,.
O=C(NNc1ccccc1)c1ccccc1,-,.,-,-,-,.
COc1cscc1C(=O)O,.,-,-,-,-,.
N#Cc1ccc(C(=O)OCC(=O)Nc2ccc(N3CCOCC3)cc2)cc1,-,-,-,.,-,.
Cc1c(C(=O)O)sc2nc(-c3cccs3)cc(C(F)(F)F)c12,-,-,-,57,-,-
Cc1ccc(-n2nc(C)c3c(=O)[nH]c(C(F)(F)F)nc32)cc1,.,-,.,.,.,.
C[C@@H]1O[C@@H](OC[C@@H]2O[C@H](Oc3c(-c4ccc(O)cc4)oc4cc(O)cc(O)c4c3=O)[C@@H](O)[C@H](O)[C@H]2O)[C@H](O)[C@H](O)[C@H]1O,-,80,-,72,-,-
COc1ccc(Cc2n[nH]c(=S)n(N)c2=O)cc1,-,-,-,.,-,.
CNc1ccccc1NC(=O)C1CCCN1C(=O)OCc1ccccc1 (stereo not drawn),-,-,-,.,-,.
O=C(NN1C(=O)/C(=C\c2ccc(O)c([N+](=O)[O-])c2)SC1=S)c1ccccc1Cl,-,-,-,79,-,-
CN(c1ccccc1)S(=O)(=O)c1ccc(C(=O)N2CCCC(C(F)(F)F)C2)cc1 (stereo not drawn),-,-,-,-,-,.
COc1cc(NC(=O)c2ccc([N+](=O)[O-])cc2)c(OC)cc1NC(=O)CC(C)C,-,-,-,-,-,.
COC(=O)[C@]1(CC(C)C)N[C@H](c2ccc(-c3cccc(Cl)c3)cc2)[C@@H]2C(=O)N(C)C(=O)[C@@H]21,-,-,-,56,-,-
Cn1nccc1C(=O)N1CCCC(Nc2ccc(F)cc2)C1 (stereo not drawn),-,-,-,-,-,.
O=C(Nc1ncc2c(n1)-c1ccccc1CC2)c1ccc(Cl)cc1,.,-,-,59,-,-
CCn1cc(CCC(=O)NCCN2CCOCC2)c2ccccc21,-,-,-,-,-,.
SMILES,CAL PDZ FP-1,ALR inh,CAL PDZ FP-2,Dyrk1A ADPGlo,Rtt109 Vps75,Dyrk1A artifact
COc1ccc2c(Cl)c(C(=O)N/N=C3\CCCC(=O)C3)sc2c1,-,-,-,81,-,-
CC(=O)SCC(Cc1ccccc1)C(=O)NCC(=O)OCc1ccccc1 (stereo not drawn),.,-,.,.,.,.
NC(=O)N/N=C1\c2ccccc2-c2c(C(N)=O)cccc21,-,-,-,51,-,-
CC[C@@H](C)[C@H](CNC)NC[C@@H](Cc1cccc2ccccc12)NCCc1cccc(C(F)(F)F)c1,-,.,-,55,-,-
O=c1c(Cl)c(NCc2ccc(F)cc2)cnn1C12CC3CC(CC(C3)C1)C2,.,-,-,-,-,.
CC1CCC(NC(=O)CC(NC(N)=O)c2ccccc2Cl)CC1 (stereo not drawn),-,-,-,-,-,.
O=C(Nc1nc2ccc(Cl)cc2s1)C1CCCO1 (stereo not drawn),-,-,-,76,-,-
O=S1(=O)N=C(N(Cc2cccs2)c2ccc(O)cc2)c2ccccc21,.,-,-,73,-,-
C=C(c1ccccc1)c1ccccc1N,-,.,-,-,-,.
COc1ccc(/C=C2\SC(N)=NC2=O)cc1,-,-,-,83,-,-
COCCCn1c(SCC(=O)NC2CCCCC2)nnc1-c1ccncc1,-,-,-,51,.,-
O=C(CCC(=O)c1ccccc1)NC1CCCN(Cc2ccccc2F)C1 (stereo not drawn),-,-,-,-,-,.
OCCN(Cc1ccccc1)CC(O)COc1ccc2c(c1)OCO2 (stereo not drawn),-,-,-,-,-,.
COc1ccc(/C=c2\s/c(=C\C(=O)C(C)(C)C)[nH]c2=O)cc1O,-,89,-,64,-,-
CCN1CCN(Cc2ccc(NC(=O)c3ccc(C)c(/C=C/c4cnc(Nc5cc(N6CCNCC6)nc(C)n5)cn4)c3)cc2C(F)(F)F)CC1,-,-,-,52,-,-
NC(=O)CC(NC(=O)c1cccc(Br)c1)c1ccc(N2CCN(c3ccccn3)CC2)c([N+](=O)[O-])c1 (stereo not drawn),-,-,-,54,-,-
O=C(O)COc1ccc(/C=C/c2nc3ccc([N+](=O)[O-])cc3s2)cc1,-,-,-,87,-,-
CN1CCN(c2cc3c(c4c2[nH]c2ccccc24)C(=O)CC(C)(C)C3)CC1,-,-,-,56,-,-
COc1ccc(/C=C2\SC(N3CCc4ccccc4C3)=NC2=O)cc1,-,-,-,70,-,-
O=C(CN1C(=O)c2ccccc2S1(=O)=O)Nc1ncc(Cl)cc1Cl,-,-,-,-,-,.
COc1cc(/C=C2\SC(=O)NC2=O)ccc1Oc1ccc([N+](=O)[O-])cc1[N+](=O)[O-],-,98,-,77,-,-
O=C(/C=C/c1ccccc1)Nc1cccnc1Oc1ccccc1F,-,-,-,51,-,-
CC(OC(=O)CCN1C(=O)c2cccc([N+](=O)[O-])c2C1=O)C(=O)Nc1cc(Cl)cc(Cl)c1 (stereo not drawn),-,-,-,-,-,.
S=c1[nH]cc(-c2ccc(Cl)cc2)n1Cc1ccccc1,-,-,-,55,-,-
Cc1cccc(-c2nc(CS(=O)CC(=O)NCCCSC3CCCCC3)c(C)o2)c1 (stereo not drawn),.,-,-,-,-,.
SMILES,CAL PDZ FP-1,ALR inh,CAL PDZ FP-2,Dyrk1A ADPGlo,Rtt109 Vps75,Dyrk1A artifact
O=C1C=C(Nc2ccccc2C(=O)O)c2ccccc2C1=O,76,.,-,56,-,-
Cc1[nH]nc2c1-c1nc3ccccc3nc1C(C)(C)C2,.,99,-,80,-,-
Cc1ccc2nc(NC(=O)CCCC(=O)O)sc2c1,-,-,-,62,-,-
Cc1cc(=O)oc2ccc(OC(=O)c3cccc(S(=O)(=O)N4CCOCC4)c3)cc12,-,-,-,54,-,-
O=C(c1ccc(NS(=O)(=O)c2cccc3cccnc23)cc1)N1CCCCC1,-,-,-,-,-,.
COc1ccc(/C=C/C(=O)Nc2cccc(C(C)=O)c2)cc1,-,-,-,56,-,-
